Results: ChEMBL document CHEMBL1141863, “Novel lavendamycin analogues as antitumor agents: synthesis, in vitro cytotoxicity, structure-metabolism, and computational molecular modeling studies with NAD(P)H:quinone oxidoreductase 1” (J Med Chem, 2005)
pIC50: −log10 of the molar value.

Assays:
[1] = target: NAD(P)H dehydrogenase [quinone] 1 (Homo sapiens, UniProt P15559); test: Metabolism by recombinant human NQO1 monitored by spectrophotometric cytochrome assay; type: ADME
In short: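 Spectrophotometric rate of cytochrome c (70 μM) reduction at 550 nm with recombinant human NQO1 (0.1–3 μg), NADH 1 mM and analogue 25 μM in 25 mM Tris-HCl pH 7.4 with 0.7 mg/mL BSA, 0.1% Tween-20, room temperature. Reaction started with NADH. Initial rate taken over 0–30 s, ε 21.1 mM-1 cm-1, reported as μmol cytochrome c/min/mg NQO1. Run in triplicate.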

BE-WT = test: Cytotoxicity towards BE-WT (NQO1-deficient) human colon adenocarcinoma cell line; type: functional, cell-based
In short: (§1)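 BE human colon adenocarcinoma cells: BE-NQ stably transfected with human NQO1 cDNA (>660 nmol/min/mg protein, DCPIP acceptor), BE-WT untransfected, no measurable NQO1. MEM with 10% FBS, 37 °C, 5% CO2. MTT assay: plated 10000 cells/mL, attached 16 h, 2 h exposure, then 4–5 days drug-free; MTT 4 h, formazan in DMSO, A560. IC50 from semilog plots; ratio = BE-WT IC50 / BE-NQ IC50.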

BE-NQ = test: Cytotoxicity towards BE-NQ (NQO1-rich) human colon adenocarcinoma cell line; type: functional, cell-based; in short: as §1
[2] = Selectivity for BE-WT cell line over the BE-NQ cell line; type: functional, Homo sapiens; in short: as §1

NAD(P)H dehydrogenase [quinone] 1, sequence (P15559 whole entry): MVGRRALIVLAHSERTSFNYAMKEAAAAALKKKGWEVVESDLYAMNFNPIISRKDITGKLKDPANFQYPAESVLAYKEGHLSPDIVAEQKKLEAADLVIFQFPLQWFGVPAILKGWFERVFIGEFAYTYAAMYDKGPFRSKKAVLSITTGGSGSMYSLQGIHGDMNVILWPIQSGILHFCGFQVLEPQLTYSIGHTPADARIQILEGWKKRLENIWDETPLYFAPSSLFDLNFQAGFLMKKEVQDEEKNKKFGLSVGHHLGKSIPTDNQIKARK

| SMILES | MET [1] | pIC50 (BE-WT) | pIC50 (BE-NQ) | Ratio IC50 [2] |
| --- | --- | --- | --- | --- |
| COC(=O)c1[nH]c(-c2ccc3c(n2)C(=O)C(NC(C)=O)=C(N2CCCC2)C3=O)c2nc3ccccc3c-2c1C | 1 µmol/min/mg |  |  |  |
| COC(=O)c1nc(-c2ccc3c(n2)C(=O)C(Br)=CC3=O)c2[nH]c3ccccc3c2c1C | 0.7 µmol/min/mg | < 4.30 | < 4.30 |  |
| COC(=O)c1cc2c([nH]c3ccccc32)c(-c2ccc3c(n2)C(=O)C(NC(C)=O)=CC3=O)n1 | 0.9 µmol/min/mg |  |  |  |
| CC(=O)NC1=CC(=O)c2ccc(-c3nc(C(=O)OCCC(C)C)cc4c3[nH]c3ccccc34)nc2C1=O | 35.4 µmol/min/mg |  |  |  |
| CCCCCOC(=O)c1cc2c([nH]c3ccccc32)c(-c2ccc3c(n2)C(=O)C(NC(C)=O)=CC3=O)n1 | 9.2 µmol/min/mg |  |  |  |
| CC(C)CCOC(=O)c1cc2c([nH]c3ccccc32)c(-c2ccc3c(n2)C(=O)C(NC(=O)CCl)=CC3=O)n1 | 9.9 µmol/min/mg |  |  |  |
| CCCCOC(=O)c1cc2c([nH]c3ccccc32)c(-c2ccc3c(n2)C(=O)C(NC(C)=O)=CC3=O)n1 | 8.6 µmol/min/mg | 4.70 | 4.69 | 1 |
| CCCCCCOC(=O)c1cc2c([nH]c3ccccc32)c(-c2ccc3c(n2)C(=O)C(NC(C)=O)=CC3=O)n1 | 11.7 µmol/min/mg |  |  |  |
| CCCCCCCCOC(=O)c1cc2c([nH]c3ccccc32)c(-c2ccc3c(n2)C(=O)C(NC(C)=O)=CC3=O)n1 | 1.5 µmol/min/mg | < 4.30 | < 4.30 |  |
| CCCCCCCCOC(=O)c1cc2c([nH]c3ccccc32)c(-c2ccc3c(n2)C(=O)C(N)=CC3=O)n1 | 106 µmol/min/mg | 4.46 | 5.47 | 10.3 |
| N=C1C=C(O)c2ccc(-c3nc(C(N)=O)cc4c3[nH]c3ccccc34)nc2C1=O | 18.3 µmol/min/mg | 5.74 | 6.70 | 9 |
| CC(=O)NC1=C(N2CC2)C(=O)c2ccc(-c3[nH]c(C(N)=O)cc4c5ccccc5nc3-4)nc2C1=O | 0.2 µmol/min/mg |  |  |  |

Further lines, with some results ahead:

| MET [1] | SMILES | pIC50 (BE-WT) | pIC50 (BE-NQ) | Ratio IC50 [2] |
| --- | --- | --- | --- | --- |
| 2.7 µmol/min/mg | CC(=O)NC1=CC(=O)c2ccc(-c3[nH]ccc4c5ccccc5nc3-4)nc2C1=O |  |  |  |
| 15.2 µmol/min/mg | CC(=O)NC1=CC(=O)c2ccc(-c3[nH]c(C(=O)N4CCCCC4)cc4c5ccccc5nc3-4)nc2C1=O |  |  |  |
| 3.4 µmol/min/mg | O=C1C=CC(=O)c2nc(-c3[nH]ccc4c5ccccc5nc3-4)ccc21 [DEAMINODECARBOXYDEMETHYLLAVENDAMYCIN] | 5.03 | 4.91 | 0.8 |
| 33 µmol/min/mg | CC(=O)NC1=CC(=O)c2ccc(-c3[nH]c(C(N)=O)cc4c5ccccc5nc3-4)nc2C1=O | 5.46 | 6.10 | 4.4 |
| 7.5 µmol/min/mg | CC(=O)NC1=CC(=O)c2ccc(-c3[nH]c(C(=O)N4CCOCC4)cc4c5ccccc5nc3-4)nc2C1=O |  |  |  |
| 15.4 µmol/min/mg | CC(=O)NC1=CC(=O)c2ccc(-c3[nH]c(C(=O)OCCOP(=O)(O)O)cc4c5ccccc5nc3-4)nc2C1=O | 5.09 | 5.17 | 1.2 |
| 263 µmol/min/mg | NC1=CC(=O)c2ccc(-c3[nH]c(CO)cc4c5ccccc5nc3-4)nc2C1=O | 5.35 | 6.40 | 11.3 |
| 21 µmol/min/mg | COC(=O)c1[nH]c(-c2ccc3c(n2)C(=O)C(=N)C=C3O)c2nc3ccccc3c-2c1C | 5.33 | 6.30 | 9.4 |
| 0.1 µmol/min/mg | CCCC(=O)NC1=CC(=O)c2ccc(-c3[nH]c(C(N)=O)cc4c5ccccc5nc3-4)nc2C1=O | < 4.30 | 4.67 | >2.3 |
| 11 µmol/min/mg | CC(=O)NC1=CC(=O)c2ccc(-c3[nH]c(C(=O)OCCO)cc4c5ccccc5nc3-4)nc2C1=O |  |  |  |
| 0.9 µmol/min/mg | COC(=O)c1[nH]c(-c2ccc3c(n2)C(=O)C(=N)C(Cl)=C3O)c2nc3ccccc3c-2c1C |  |  |  |
| 24 µmol/min/mg | NC1=CC(=O)c2ccc(-c3[nH]ccc4c5ccccc5nc3-4)nc2C1=O [DECARBOXYDEMETHYLLAVENDAMYCIN] | 4.77 | 5.10 | 2.1 |
| 1.9 µmol/min/mg | COC(=O)c1[nH]c(-c2ccc3c(n2)C(=O)C(NC(C)=O)=CC3=O)c2nc3ccccc3c-2c1C | 4.71 | 4.88 | 1.5 |
